Results on 13 compounds are retold here after PMC4894453 (Scientific Reports, 2014).

Series [1] concerns S. aureus Newman. The series is described as follows: Membrane potential by flow cytometry with DiOC2. The series is classed as cell-based, Staphylococcus aureus. The settings on record: 10 μM, 30 min, DiOC2(3). The procedure, abridged:
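Exponential-phase S. aureus Newman (OD600 ≈ 0.3, Mueller-Hinton II broth) treated with test compound at 100, 10 or 1 μM for 30 min at 37°C. Cells stained 5 min with 30 μM DiOC2(3) and run on flow cytometry (10,000 events, 488 nm excitation, green and red emission). Red/green fluorescence ratio histograms compared. CCCP was the positive control; at least two independent samples.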

Series [2] has as its system panel of clinical relevant Gram-positive pathogens. Briefly: MIC, statements over the Gram-positive panel. The series is classed as cell-based.
The test system of series [3] is Enterococcus faecalis ATCC 33186. The series is described as follows: MIC, microbroth dilution, Enterococcus faecalis. The settings on record: Enterococcus faecalis, ATCC33186, read-out: MIC against Gram-positive bacteria, EF, Enterococcus faecalis ATCC 33186; Mueller-Hinton broth, 18–20 h. The class given is cell-based.
Series [4] relates to methicillin-resistant Staphylococcus aureus N315. Briefly: MIC, microbroth dilution, MRSA. The class given is cell-based. The settings on record: Staphylococcus aureus, MRSA, read-out: MIC against Gram-positive bacteria, MRSA. The procedure, abridged:
(§1)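 CLSI microbroth dilution in Mueller-Hinton broth. Test compound at final 200–0.1 μg/ml, diluted from 10 mg/ml DMSO stocks. Plates incubated 18–20 h. MIC is the lowest concentration preventing visible growth.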

Series [5] relates to Vero cells (kidney epithelial cells; ATCC CCL-81). The series is described as follows: Cytotoxicity, CellTiter-Glo viability. The series is classed as cell-based. The settings on record: for Selectivity index: Cytotox IC50/MIC against methicillin-susceptible S. aureus Newman. The procedure, abridged:
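Vero kidney epithelial cells exposed 72 h to test compound (final 200–0.1 μg/ml in DMEM; diluted from 10 mg/ml DMSO stocks). Viability read by CellTiter-Glo luminescence. IC50 is the concentration giving 50% viability loss, from curve fitting. Selectivity index is the cytotoxic IC50 divided by the MIC against S. aureus Newman.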

The subject of series [6] is Streptococcus pyogenes ATCC 700294. Briefly: MIC, microbroth dilution, Streptococcus pyogenes. The series is classed as cell-based. The settings on record: Streptococcus pyogenes, ATCC700294, read-out: MIC against Gram-positive bacteria, SP.
Series [7] relates to Bacillus anthracis sterne. Briefly: microbe, parasite or virus in culture. The series is classed as cell-based. The settings on record: Bacillus anthracis, read-out: MIC against Gram-positive bacteria, BA.
Series [8] deals with Streptococcus pneumoniae R6. Briefly: MIC, microbroth dilution, Streptococcus pneumoniae. The class given is cell-based. The settings on record: Streptococcus pneumoniae, R6, read-out: MIC against Gram-positive bacteria, SPn. The procedure, abridged: as §1
Series [9] has as its system Clostridium difficile BAA 1803. The series is described as follows: MIC, microbroth dilution, anaerobic, Clostridium difficile. The series is classed as cell-based. The following applies: Clostridioides difficile, BAA1803, 24 h, read-out: MIC against Gram-positive bacteria, CD, Clostridium difficile BAA 1803; Brain-heart infusion broth, 24 h, anaerobic.
In series [10] the test system is Bacillus subtilis ATCC 23857. Briefly: MIC, microbroth dilution, Bacillus subtilis. The settings on record: Bacillus subtilis, ATCC23857, read-out: MIC against Gram-positive bacteria, BS. The series is classed as cell-based. The procedure, abridged:
as §1

In series [11] the test system is methicillin-susceptible Staphylococcus aureus Newman. Briefly: MIC, microbroth dilution, MSSA. The class given is cell-based. The procedure, abridged: as §1

Converted amounts (≈) assume the structure as drawn. Bounds are passed on as bounds.

Regarding `N#CC(C#N)=NNc1cccc(Cl)c1` [CCCP, carbonyl cyanide m-chlorophenyl hydrazone, reference compound], the “dissipation of the membrane potential” value in series [1] is “complete dissipation of the membrane potential”.
For the compound `CCCCC(=O)N1C(=O)/C(=C(/C)O)C(=O)C1CC(C)C` (centres unmarked) [Compound 3, (Z)-3-(1-hydroxyethylidene)-5-isobutyl-1-pentanoylpyrrolidine-2,4-dione], in [2] (Gram-positive panel (most bacteria)), the “fold less active than reutericyclin” value is reported as at least 32 fold. The MIC is 50 µg/mL (≈ 178 µM) in series [3]; 12.5 µg/mL (≈ 44.4 µM) in series [4]; 12.5 µg/mL (≈ 44.4 µM) in series [6]; over 200 µg/mL in series [7]; 6.25 µg/mL (≈ 22.2 µM) in series [8]; 16 µg/mL (≈ 56.9 µM) in [9]. Besides, the MIC in series [10] was determined as 100 µg/mL (≈ 355 µM). Also, the Selectivity index in series [5] is reported as 1.
As to `C/C(O)=C1\C(=O)C(CC(C)C)N(C(=O)C=Cc2ccccc2)C1=O` (centres unmarked) [Compound 4, (Z)-1-cinnamoyl-3-(1-hydroxyethylidene)-5-isobutylpyrrolidine-2,4-dione], the “fold better activity than 3 throughout the panel” value in series [2] (Gram-positive panel, compared to 3) was at most 8 fold. The MIC in series [3] was 12.5 µg/mL (≈ 38.2 µM); in series [4], 1.6 µg/mL (≈ 4.89 µM); in [6], 25 µg/mL (≈ 76.4 µM); in [7] it was over 200 µg/mL; in series [8] it was 3.13 µg/mL (≈ 9.56 µM); in [9] it was 8 µg/mL (≈ 24.4 µM). For the same compound, the MIC in [10] came out at 25 µg/mL (≈ 76.4 µM). Also, in [5], the Selectivity index is recorded as 2.
In the case of `CCCCCCC/C=C/C(=O)N1C(=O)/C(=C(\O)c2ccncc2)C(=O)C1CC(C)C` (centres unmarked) [Compound 8, (Z)-1-((E)-dec-2-enoyl)-3-(hydroxy(pyridin-4-yl)methylene)-5-isobutylpyrrolidine-2,4-dione], the MIC in series [3] came to 50 µg/mL (≈ 121 µM); in series [4], 12.5 µg/mL (≈ 30.3 µM); in series [6], 100 µg/mL (≈ 242 µM); in series [7] it was 50 µg/mL (≈ 121 µM); in [8], 25 µg/mL (≈ 60.6 µM); in [9] it was 0.5 µg/mL (≈ 1.21 µM). In addition, the MIC in series [10] was found to be 100 µg/mL (≈ 242 µM). This compound had a Selectivity index in [5] of 5.
For `CCCCCCC/C=C/C(=O)N1C(=O)/C(=C(\O)C2CCNCC2)C(=O)C1CC(C)C` (centres unmarked) [Compound 9, (Z)-1-((E)-dec-2-enoyl)-3-(hydroxy(piperidin-4-yl)methylene)-5-isobutylpyrrolidine-2,4-dione], the MIC was 50 µg/mL (≈ 119 µM) in series [3]; 50 µg/mL (≈ 119 µM) in series [4]; 100 µg/mL (≈ 239 µM) in [6]; 12.5 µg/mL (≈ 29.9 µM) in series [7]; 50 µg/mL (≈ 119 µM) in [8]; 8 µg/mL (≈ 19.1 µM) in series [9]. Moreover, the MIC in series [10] is 12.5 µg/mL (≈ 29.9 µM). In series [5], the Selectivity index was 2. Moreover, in series [1], the “dissipation of the membrane potential” value is listed as “reduced their ability to dissipate the membrane potential”.
As for `CCCCCCC/C=C/C(=O)N1C(=O)/C(=C(\O)c2ccc(OCOCCOC)cc2)C(=O)C1CC(C)C` (centres unmarked) [Compound 11, (Z)-1-((E)-dec-2-enoyl)-3-(hydroxy(4-((2-methoxyethoxy)methoxy)phenyl)methylene)-5-isobutylpyrrolidine-2,4-dione], the MIC in [3] came to 0.78 µg/mL (≈ 1.51 µM); in series [4] it was 0.2 µg/mL (≈ 0.388 µM); in series [6], 25 µg/mL (≈ 48.5 µM); in series [7], 0.2 µg/mL (≈ 0.388 µM); in series [8], 12.5 µg/mL (≈ 24.2 µM); in series [9], 0.25 µg/mL (≈ 0.485 µM). Besides, the MIC in [10] amounted to 1.56 µg/mL (≈ 3.03 µM). Besides, the Selectivity index in series [5] was 25.
Take `CCCCCCC/C=C/C(=O)N1C(=O)/C(=C(\O)c2ccc(O)cc2)C(=O)C1CC(C)C` (centres unmarked) [Compound 12, (Z)-1-((E)-dec-2-enoyl)-3-(hydroxy(4-hydroxyphenyl)methylene)-5-isobutylpyrrolidine-2,4-dione]: the MIC is 12.5 µg/mL (≈ 29.2 µM) in series [3]; 6.25 µg/mL (≈ 14.6 µM) in series [4]; 50 µg/mL (≈ 117 µM) in [6]; 0.78 µg/mL (≈ 1.82 µM) in [7]; 50 µg/mL (≈ 117 µM) in series [8]; 2 µg/mL (≈ 4.68 µM) in series [9]. Also, in series [10], the MIC turned out to be 3.13 µg/mL (≈ 7.32 µM). In addition, in series [5], the Selectivity index is recorded as 9.
As for `CCCCCCC/C=C/C(=O)N1CC(=O)/C(=C(\C)O)C1=O` [Compound 14, (Z)-1-((E)-dec-2-enoyl)-3-(1-hydroxyethylidene)pyrrolidine-2,4-dione], the MIC came to 6.25 µg/mL (≈ 21.3 µM) in series [3]; 3.2 µg/mL (≈ 10.9 µM) in [4]; 50 µg/mL (≈ 170 µM) in [6]; 1.56 µg/mL (≈ 5.32 µM) in series [7]; 12.5 µg/mL (≈ 42.6 µM) in [8]; 2 µg/mL (≈ 6.82 µM) in [9]. In addition, the MIC in [10] was determined as 12.5 µg/mL (≈ 42.6 µM). The compound further showed a Selectivity index in [5] of 3.
As to `CCCCCCC/C=C/C(=O)N1C(=O)/C(=C(/C)O)C(=O)C1CO` (centres unmarked) [Compound 15, (Z)-1-((E)-dec-2-enoyl)-3-(1-hydroxyethylidene)-5-(hydroxymethyl)pyrrolidine-2,4-dione], the MIC in series [3] is 100 µg/mL (≈ 309 µM); in [4], over 200 µg/mL; in [6] it was 50 µg/mL (≈ 155 µM); in [7], over 200 µg/mL; in [8], 100 µg/mL (≈ 309 µM); in [9] it was 64 µg/mL (≈ 198 µM). In series [10], the MIC is 200 µg/mL (≈ 618 µM). Besides, the Selectivity index in series [5] amounted to 1.
For the compound `CCCCCCC/C=C/C(=O)N1C(=O)/C(=C(/C)O)C(=O)C1CCC(=O)O` (centres unmarked) [Compound 16, 3-((Z)-1-((E)-dec-2-enoyl)-4-(1-hydroxyethylidene)-3,5-dioxopyrrolidin-2-yl)propanoic acid], the MIC in [3] was 25 µg/mL (≈ 68.4 µM); in series [4], over 200 µg/mL; in series [6], 50 µg/mL (≈ 137 µM); in [7], over 200 µg/mL; in [8], 25 µg/mL (≈ 68.4 µM); in series [9], over 64 µg/mL. In [10], the MIC turned out to be 50 µg/mL (≈ 137 µM). Moreover, the Selectivity index in series [5] was found to be 1.
With `CCCCCCC/C=C/C(=O)N1C(=O)/C(=C(/C)O)C(=O)C1CCCCN` (centres unmarked) [Compound 17, (Z)-5-(4-aminobutyl)-1-((E)-dec-2-enoyl)-3-(1-hydroxyethylidene)pyrrolidine-2,4-dione], the MIC in [3] was 50 µg/mL (≈ 137 µM); in series [4], 200 µg/mL (≈ 549 µM); in [6], over 200 µg/mL; in [7], over 200 µg/mL; in [8], over 200 µg/mL; in series [9], over 64 µg/mL. Also, in [10], the MIC is over 200 µg/mL. Moreover, the Selectivity index in series [5] worked out at 1. The “dissipation of the membrane potential” value in [1] was “reduced their ability to dissipate the membrane potential”.
For `CCCCCCC/C=C/C(=O)N1C(=O)/C(=C(/C)O)C(=O)C1Cc1ccc(O)cc1` (centres unmarked) [Compound 19, (Z)-1-((E)-dec-2-enoyl)-5-(4-hydroxybenzyl)-3-(1-hydroxyethylidene)pyrrolidine-2,4-dione], the MIC in series [3] was 50 µg/mL (≈ 125 µM); in series [4], 25 µg/mL (≈ 62.6 µM); in [6] it was 50 µg/mL (≈ 125 µM); in [7] it was 200 µg/mL (≈ 501 µM); in series [8], 25 µg/mL (≈ 62.6 µM); in series [9], 32 µg/mL (≈ 80.1 µM). Moreover, the MIC in [10] was determined as 50 µg/mL (≈ 125 µM). In addition, the Selectivity index in series [5] is given as 2. In addition, the “Cytotox IC50” value in series [5] (Vero kidney cells, 72 h, 50% reduction of viability) is 93.53 µg/mL.
Take `CCCCCCC/C=C/C(=O)N1C(=O)/C(=C(/C)O)C(=O)C1Cc1ccc(OC(C)(C)C)cc1` (centres unmarked) [Compound 20, (Z)-5-(4-(tert-butoxy)benzyl)-1-((E)-dec-2-enoyl)-3-(1-hydroxyethylidene)pyrrolidine-2,4-dione]: the MIC is 0.78 µg/mL (≈ 1.71 µM) in series [3]; under 0.1 µg/mL in series [4]; 12.5 µg/mL (≈ 27.4 µM) in [6]; 200 µg/mL (≈ 439 µM) in [7]; 6.25 µg/mL (≈ 13.7 µM) in series [8]; 0.25 µg/mL (≈ 0.549 µM) in series [9]. Further, the MIC in [10] stood at 1.56 µg/mL (≈ 3.42 µM). Further, the Selectivity index in series [5] was over 115. Besides, the “MIC against Gram-positive bacteria, MSSA” value in [11] (S. aureus Newman, 18–20 h) was under 0.1 µg/mL. Moreover, the “fold improvement in activity over reutericyclin” value in series [11] (S. aureus, strain not given) was over 4 fold.
